Test results: ChEMBL document CHEMBL1148506, “Structure-activity relationships of new 1H-imidazo[4,5-c]quinolin-4-amine derivatives as allosteric enhancers of the A3 adenosine receptor” (J Med Chem, 2006)

Key:
[1] = biological target: T1, Adenosine receptor A2b (Homo sapiens) (UniProt P29275); assay: Antagonist activity at human adenosine A2B receptor assessed as inhibition of NECA-induced cAMP accumulation in CHO membrane at 10 uM; design: scale not given: the % may be the effect or the level left
T1 sequence (whole entry): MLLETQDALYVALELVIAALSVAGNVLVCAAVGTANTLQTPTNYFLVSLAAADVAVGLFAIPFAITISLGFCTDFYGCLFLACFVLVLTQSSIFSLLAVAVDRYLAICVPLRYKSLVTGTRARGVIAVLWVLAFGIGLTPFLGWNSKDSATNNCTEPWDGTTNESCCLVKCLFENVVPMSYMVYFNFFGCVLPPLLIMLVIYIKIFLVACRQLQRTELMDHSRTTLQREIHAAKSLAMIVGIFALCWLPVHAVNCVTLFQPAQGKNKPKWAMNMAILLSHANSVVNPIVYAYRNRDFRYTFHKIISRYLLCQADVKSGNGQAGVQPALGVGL

[2] = biological target: T2, Adenosine receptor A1 (Homo sapiens) (UniProt P30542); assay: Displacement of [3H]R-PIA from human adenosine A1 receptor in CHO membrane at 10 uM; format: cell membranes
T2 sequence (whole entry): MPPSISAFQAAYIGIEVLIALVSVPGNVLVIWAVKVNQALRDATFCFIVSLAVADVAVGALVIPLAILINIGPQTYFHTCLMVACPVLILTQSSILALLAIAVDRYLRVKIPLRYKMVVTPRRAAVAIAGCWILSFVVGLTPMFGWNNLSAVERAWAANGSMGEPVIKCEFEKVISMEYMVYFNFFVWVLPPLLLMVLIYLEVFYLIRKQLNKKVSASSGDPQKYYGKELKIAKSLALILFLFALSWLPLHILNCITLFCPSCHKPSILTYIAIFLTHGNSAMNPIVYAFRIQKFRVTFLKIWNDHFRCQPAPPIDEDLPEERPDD

[3] = biological target: T3, Adenosine receptor A3 (Homo sapiens) (UniProt P0DMS8); assay: Decrease in dissociation of [125I]I-AB-MECA from human adenosine A3 receptor in CHO membrane at 10 uM relative to control after 30 min; format: cell membranes; design: scale not given: the % may be the effect or the level left
T3 sequence (whole entry): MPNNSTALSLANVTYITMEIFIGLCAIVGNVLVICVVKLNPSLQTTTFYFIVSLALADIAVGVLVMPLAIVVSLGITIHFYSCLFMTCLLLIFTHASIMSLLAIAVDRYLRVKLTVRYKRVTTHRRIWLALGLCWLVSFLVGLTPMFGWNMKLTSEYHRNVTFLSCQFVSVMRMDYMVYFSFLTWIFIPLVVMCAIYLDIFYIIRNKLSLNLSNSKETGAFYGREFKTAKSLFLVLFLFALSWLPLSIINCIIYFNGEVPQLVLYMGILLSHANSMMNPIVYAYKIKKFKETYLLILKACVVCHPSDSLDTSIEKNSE
Method in brief: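 Membranes (20 μg) preloaded with 0.5 nM [125I]I-AB-MECA, 60 min at 25°C, in 50 mM Tris-HCl pH 8.0 with 10 mM MgCl2 and 1 mM EDTA. Dissociation started with 3 μM Cl-IB-MECA, with or without 10 μM modulator. Binding read by rapid filtration at 30 min; reported as % decrease in dissociation versus control (100%).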

[4] = biological target: T3, Adenosine receptor A3 (Homo sapiens); assay: Displacement of [125I]I-AB-MECA from human adenosine A3 receptor in CHO membrane at 10 uM; format: cell membranes
Method in brief: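 Membranes from CHO cells stably expressing human A3AR (20 μg protein) incubated with 0.5 nM [125I]I-AB-MECA and 10 μM test ligand, 60 min at 25°C, in 50 mM Tris·HCl pH 8.0, 10 mM MgCl2, 1 mM EDTA. Nonspecific binding defined with 10 μM NECA; filtration, gamma counting. Mean of 2-4 experiments in duplicate.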

Adenosine receptor A2a [5] = biological target: T4, Adenosine receptor A2a (Homo sapiens, UniProt P29274); assay: Displacement of [3H]CGS21680 from human adenosine A2A receptor in HEK293 cells at 10 uM
[6] = biological target: T3, Adenosine receptor A3 (Homo sapiens); assay: Increase of efficacy at human adenosine A3 receptor in CHO cells at 10 uM relative to 2-Cl-IB-MECA
Adenosine receptor A2a [7] = biological target: T4, Adenosine receptor A2a; assay: Displacement of [3H]CGS21680 from human adenosine A2A receptor in HEK293 cells
Adenosine receptor A1 = biological target: T5, Adenosine receptor A1 (Homo sapiens, UniProt P30542); assay: Displacement of [3H]R-PIA from human adenosine A1 receptor in CHO membrane; format: cell membranes
T5 sequence (P30542 whole entry): T2 sequence (whole entry)
Method in brief: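 Membranes (40 μg/tube) from CHO cells stably expressing human A1AR, incubated with 2 nM [3H]R-PIA at 25 °C for 60 min in 50 mM Tris·HCl pH 7.4, 10 mM MgCl2. Membranes stored with 3 U/mL adenosine deaminase. Nonspecific binding defined with 10 μM N6-cyclopentyladenosine. Reaction ended by GF/B filtration.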

T4 sequence (P29274 whole entry): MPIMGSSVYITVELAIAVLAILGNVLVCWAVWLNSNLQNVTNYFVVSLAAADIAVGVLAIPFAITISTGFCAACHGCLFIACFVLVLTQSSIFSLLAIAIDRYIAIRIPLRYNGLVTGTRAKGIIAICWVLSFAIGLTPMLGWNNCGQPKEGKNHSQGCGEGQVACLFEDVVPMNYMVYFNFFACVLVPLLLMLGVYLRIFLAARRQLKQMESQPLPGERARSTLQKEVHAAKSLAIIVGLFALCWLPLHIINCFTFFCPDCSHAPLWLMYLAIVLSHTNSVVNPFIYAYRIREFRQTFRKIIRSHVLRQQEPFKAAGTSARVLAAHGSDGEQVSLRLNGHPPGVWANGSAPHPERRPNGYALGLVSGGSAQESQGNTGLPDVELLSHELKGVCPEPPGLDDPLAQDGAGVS

Activity [1] [%]	Activity [2] [%]	Activity [3] [%]	Activity [4] [%]	Activity (Adenosine receptor A2a [5]) [%]	Activity [6] [%]	Ki (Adenosine receptor A2a [7]) [µM]	Structure (SMILES)	Ki (Adenosine receptor A1) [µM]
-5.5	-5	–	52	0.4	126	–	Clc1ccc(Nc2nc3ccccc3c3[nH]c(C4CCC4)nc23)cc1Cl	–
-4.1	–	153	87	–	128	–	Cc1ccc(Nc2nc3ccccc3c3[nH]c(C4CCCC4)nc23)cc1	–
-5.6	-2	173	45	-1	145	–	Clc1ccc(Nc2nc3ccccc3c3nc(C4CCCCC4)[nH]c23)cc1Cl	–
-6.8	–	174	90	–	138	–	c1ccc(Nc2nc3ccccc3c3[nH]c(C4CCCC4)nc23)cc1	–
-7.3	-4	130	68	-2	115	–	Clc1ccc(Nc2nc3ccccc3c3[nH]c(C4CCCCCC4)nc23)cc1Cl	–
-10.2	22	159	82	17	136	> 10	Clc1ccc(Nc2nc3ccccc3c3[nH]c(C4CCCC4)nc23)cc1	> 10

More lines, now with the values behind:

Structure (SMILES)	Activity [1] [%]	Activity [2] [%]	Activity [3] [%]	Activity [4] [%]	Activity (Adenosine receptor A2a [5]) [%]	Activity [6] [%]	Ki (Adenosine receptor A2a [7]) [µM]	Ki (Adenosine receptor A1) [µM]
c1ccc2c3nc(C4CCCC4)nc-3c(Nc3ccc4cc[nH]c4c3)[nH]c2c1	10.1	70	126	89	74	125	–	–
Clc1ccc(Nc2nc3ccccc3c3[nH]c(C4CCCC4)nc23)cc1Cl	-6.7	15	144	67	0	141	> 10	> 10
CCCCCc1nc2c(Nc3ccc(Cl)c(Cl)c3)[nH]c3ccccc3c-2n1	-9.3	43.9	116	84	-1	102	–	–
c1ccc(CNc2[nH]c3ccccc3c3nc(C4CCCC4)nc2-3)cc1	-3.4	28	145	86	77	147	–	–
COc1ccc(CNc2[nH]c3ccccc3c3nc(C4CCCC4)nc2-3)cc1	0.3	59	101	80	60	109	–	–
c1ccc(CCNc2[nH]c3ccccc3c3nc(C4CCCC4)nc2-3)cc1	-11.6	52	154	84	91	137	–	–
Clc1ccc(Nc2[nH]c3ccccc3c3ncnc2-3)cc1Cl	10.2	1.8	91	39	-0.8	92	–	–
c1ccc2c3nc(C4CCCC4)nc-3c(Nc3ccc4c(c3)CCC4)[nH]c2c1	-10.7	21	108	69	8	111	–	–
COc1ccc(Nc2nc3ccccc3c3nc(C4CCCC4)[nH]c23)cc1	7.3	–	166	92	16	132	> 10	–
Clc1ccc(Nc2[nH]c3ccccc3c3nc(-c4ccco4)nc2-3)cc1Cl	9	-4	98	78	70	95	–	–
c1ccc2c3nc(C4CCCC4)nc-3c(Nc3ccc4c[nH]nc4c3)[nH]c2c1	5	56	109	67	68	96	–	–
OCc1cccc(Nc2[nH]c3ccccc3c3nc(C4CCCC4)nc2-3)c1	-4.1	51	129	56	49	118	–	–
